Laboratory results as given in ChEMBL document CHEMBL1773069, “Marinoquinolines A-F, pyrroloquinolines from Ohtaekwangia kribbensis (Bacteroidetes)” (J Nat Prod, 2011).
≈ marks a conversion by molar mass, not a printed value. Calls of active or inactive are those of the source. The calls are words filed in the database; no cut-off is given here.

What was measured:
L929 = assay: Cytotoxicity against mouse L929 cells after 5 days by MTT assay; type: functional, cell-based; details: L929, 120 h
Procedure, shortened: (§1)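 Culture media were DMEM for KB-3-1 and L929, EBM-2 for HUVEC and RPMI for MCF-7, each with 10% FBS, at 37 °C under 10% CO2. Serial dilutions from a 1 mg/mL methanol stock were added to cell suspension (50 000/mL). After 5 days, MTT was read at 590 nm. IC50 (50% growth inhibition versus control) came from dose–response curves. Methanol served as negative control.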

[1] = Cytotoxicity against human KB-3-1 cells after 5 days by MTT assay; type: functional, cell-based; details: KB 3-1, 120 h; procedure, shortened: as §1
Trypanosoma cruzi = assay: Antiparasitic activity against Trypanosoma cruzi Tulahuen C4 amastigotes; type: functional, organism-based
Leishmania donovani = assay: Antileishmanial activity against Leishmania donovani MHOM-ET-67/L82 axenic amastigotes; type: functional, organism-based
HUVEC = assay: Cytotoxicity against HUVEC after 5 days by MTT assay; type: cell-based; details: Homo sapiens, 120 h; procedure, shortened: as §1
MCF7 = assay: Cytotoxicity against human MCF7 cells after 5 days by MTT assay; type: functional, cell-based; details: MCF7, 120 h; procedure, shortened: as §1
[2] = test system: Trypanosoma brucei rhodesiense; assay: Antiparasitic activity against Trypanosoma brucei rhodesiense STIB 900 trypomastigotes; type: functional, organism-based
L6 = assay: Cytotoxicity against rat L6 cells by MTT assay; type: cell-based
Plasmodium falciparum = assay: Antimalarial activity against Plasmodium falciparum K1 intra-erythrocytic form; type: functional, organism-based
Escherichia coli [3] = assay: Antimicrobial activity against Escherichia coli at 33.5 ug/ml after 24 to 48 hrs; type: functional, organism-based
Rhodotorula glutinis = assay: Antifungal activity against Rhodotorula glutinis after 24 to 48 hrs; type: functional
Procedure, shortened: (§2)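 Broth microdilution in 96-well plates. Bacteria were grown in EBS medium. Yeasts and fungi were grown in MYC medium (1.0% phytone peptone, 1.0% glucose, 50 mM HEPES, pH 7.0). Inoculum was test organism diluted 1:100 in medium. Compound was diluted 1:1 serially from 33.5 to […] μg/mL. Plates were shaken at 600 rpm, 30 °C, for 24–48 h. MIC was the lowest concentration preventing visible growth.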

[4] = test system: Schizosaccharomyces pombe; assay: Antifungal activity against Schizosaccharomyces pombe after 24 to 48 hrs; type: functional; procedure, shortened: as §2
Mucor hiemalis = assay: Antifungal activity against Mucor hiemalis after 24 to 48 hrs; type: functional; procedure, shortened: as §2
Micrococcus luteus = assay: Antibacterial activity against Micrococcus luteus after 24 to 48 hrs; type: functional; procedure, shortened: as §2
Nocardia sp. = assay: Antibacterial activity against Nocardia flava after 24 to 48 hrs; type: functional; procedure, shortened: as §2
Escherichia coli [5] = assay: Antimicrobial activity against Escherichia coli after 24 to 48 hrs; type: functional, organism-based; procedure, shortened: as §2
[6] = test system: Schizosaccharomyces pombe; assay: Antifungal activity against Schizosaccharomyces pombe at 33.5 ug/ml after 24 to 48 hrs; type: functional, organism-based

Row | SMILES | IC50 (Trypanosoma cruzi) [µM] | IC50 (Leishmania donovani) [µM] | IC50 [2] [µM] | IC50 (Plasmodium falciparum) [µM] | IC50 (L929) [µg/mL] | IC50 [1] [µg/mL] | IC50 (HUVEC) [µg/mL] | IC50 (MCF7) [µg/mL] | IC50 (L6) [µM] | other results
1 | Cc1nc2ccccc2c2cc[nH]c12 [MARINOQUINOLINE A] | 29.5 | > 549 | 54.4 | 9.8 | 5.5 (≈ 30.2 µM) | 2.2 (≈ 12.1 µM) | 1.5 (≈ 8.23 µM) | 3.5 (≈ 19.2 µM) | 30.6 | Activity (Escherichia coli [3]): Active
2 | c1ccc(Cc2nc3ccccc3c3cc[nH]c23)cc1 [MARINOQUINOLINE C] | 28.3 | 58.8 | 42.2 | 5.5 | 5.4 (≈ 20.9 µM) | 2 (≈ 7.74 µM) | 0.55 (≈ 2.13 µM) | 2.6 (≈ 10.1 µM) | 39.1 | MIC (Rhodotorula glutinis): 33.5 µg/mL (≈ 130 µM); MIC [4]: 33.5 µg/mL (≈ 130 µM)
3 | Nc1nc(N)nc(Nc2ccc([As]3SCC(CO)S3)cc2)n1 (centres undefined) [MELARSOPROL] | – | – | 0.012 | – | – | – | – | – | – | –
4 | COc1cc([C@@H]2c3cc4c(cc3[C@H](O)[C@H]3COC(=O)[C@H]23)OCO4)cc(OC)c1OC [PODOFILOX] | – | – | – | – | – | – | – | – | 0.021 | –
5 | CC[C@]1(O)C[C@@H]2CN(CCc3c([nH]c4ccccc34)[C@@](C(=O)OC)(c3cc4c(cc3OC)N(C)[C@H]3[C@@](O)(C(=O)OC)[C@H](OC(C)=O)[C@]5(CC)C=CCN6CC[C@]43[C@@H]65)C2)C1 [VINBLASTINE] | – | – | – | – | 0.018 (≈ 0.0222 µM) | 0.0086 (≈ 0.0106 µM) | – | – | – | –

Further lines, with some results ahead:

Row | IC50 (Trypanosoma cruzi) [µM] | IC50 (Leishmania donovani) [µM] | IC50 [2] [µM] | IC50 (Plasmodium falciparum) [µM] | SMILES | IC50 (L929) [µg/mL] | IC50 [1] [µg/mL] | IC50 (HUVEC) [µg/mL] | IC50 (MCF7) [µg/mL] | IC50 (L6) [µM] | other results
6 | 27 | 120 | 61.2 | 15 | Oc1ccc(Cc2nc3ccccc3c3cc[nH]c23)cc1 [MARINOQUINOLINE D] | 1.1 (≈ 4.01 µM) | 3.2 (≈ 11.7 µM) | 2.5 (≈ 9.11 µM) | 3.2 (≈ 11.7 µM) | 66.4 | Activity (Rhodotorula glutinis): inactive; Activity (Mucor hiemalis): inactive; Activity (Micrococcus luteus): inactive; Activity (Nocardia sp.): inactive; Activity (Escherichia coli [5]): inactive; Activity [4]: inactive
7 | 23.6 | 63.9 | 51.5 | 7.6 | c1ccc2c(c1)nc(-c1c[nH]c3ccccc13)c1[nH]ccc12 [MARINOQUINOLINE E] | 5.5 (≈ 19.4 µM) | 4.5 (≈ 15.9 µM) | 5.8 (≈ 20.5 µM) | 1.9 (≈ 6.71 µM) | 35.6 | MIC (Rhodotorula glutinis): 33.5 µg/mL (≈ 118 µM); MIC (Mucor hiemalis): 33.5 µg/mL (≈ 118 µM); MIC (Micrococcus luteus): 33.5 µg/mL (≈ 118 µM); MIC (Nocardia sp.): 33.5 µg/mL (≈ 118 µM); MIC [4]: 33.5 µg/mL (≈ 118 µM)
8 | 21.8 | 16.1 | 39 | 1.7 | O=C(c1c[nH]c2ccccc12)c1nc2ccccc2c2cc[nH]c12 [MARINOQUINOLINE F] | 4.1 (≈ 13.2 µM) | 0.3 (≈ 0.964 µM) | 2.8 (≈ 8.99 µM) | 1.6 (≈ 5.14 µM) | 12.5 | Activity [6]: Active
